Measurements of several laboratories.
Compare with care: the assays were run in different laboratories.
MPO: Myeloperoxidase (MPO, Homo sapiens, UniProt P05164)
CASK: Peripheral plasma membrane protein CASK (CASK, Homo sapiens, UniProt O14936)
SLC6A2: Sodium-dependent noradrenaline transporter (SLC6A2, Homo sapiens, UniProt P23975)

For `CC(C)OCCn1c(=S)[nH]c(=O)c2[nH]ccc21`, the remaining activity was 67.4% (MPO; enzyme activity, inhibitor; 0.3125 µM).
The inhibition of `Cc1cc(O)c(-c2ccc([C@@H](C)CN(C)C)cc2)c2c1[nH]c(=O)c1sccc12` is reported as -0.829% (Extracellular serine/threonine protein kinase FAM20C (FAM20C, Homo sapiens, UniProt Q8IXL6); cell-free assay, inhibitor; 0.1 µM, lysate).
The remaining binding of `CCCCC(=O)Nc1ccc(-c2ccc3ncn(CCC)c(=O)c3c2)cn1` is reported as 100% (CASK; binding, competition with immobilised ligand; 0.5 µM).
`CC(=O)N[C@@H](C)c1cc(Cl)ccc1C1CCN(C(=O)[C@@H]2CN(C(C)(C)C)C[C@H]2c2ccc(F)cc2F)CC1` has an Emax of 104% (Melanocortin receptor 4 (MC4R, Homo sapiens, UniProt P32245); cAMP, agonist).
The inhibition of `CCOC(=O)[C@@]12C[C@@H]1[C@@H](n1cnc3c(NCCCCc4ccccc4)nc(C#Cc4ccc(Cl)s4)nc31)[C@H](O)[C@@H]2O` is reported as 3% (SLC6A2; ligand displacement, radioligand; 10 µM).
With `COc1ccc(Cl)cc1-c1cc(=O)[nH]c(=S)n1CC(N)=O` the inhibition was 87.6% (MPO; enzyme activity, inhibitor, fluorescence; 0.5556 µM).
With `CSc1nc(NCCC2CC2)c2ncn([C@H]3[C@H](O)[C@H](O)[C@@H]4C[C@@H]43)c2n1` the inhibition was 5% (SLC6A2; ligand displacement, radioligand; 10 µM).
The remaining binding of `C1=C/COCc2cc(ccc2OCCN2CCCC2)Nc2nccc(n2)-c2cccc(c2)COC/1` is reported as 81% (CASK; binding; 0.1 µM).
`CCOC(=O)[C@@]12C[C@@H]1[C@@H](n1ccc3c(NCCCCc4ccccc4)nc(C#Cc4ccccc4)nc31)[C@H](O)[C@@H]2O` has an inhibition of 81% (SLC6A2; ligand displacement, radioligand; 10 µM).
With `NC/C(=C\F)COc1cccc(Cn2c(=S)[nH]c(=O)c3[nH]cnc32)c1` the inhibition was 98.5% (MPO; enzyme activity, inhibitor, fluorescence; 0.3333 µM).
`CCOC(=O)[C@@]12C[C@@H]1[C@@H](n1cnc3c(NCCCCCCc4ccccc4)nc(C#Cc4ccc(Cl)s4)nc31)[C@H](O)[C@@H]2O` has an inhibition of 83% (SLC6A2; ligand displacement, radioligand; 10 µM).
`COc1ccc2oc(-c3ccc4nc(N)oc4c3)c/c(=N\c3ccccc3NC(=O)CCN)c2c1` gave a remaining binding of 97% (Fibroblast growth factor receptor 1 (FGFR1, Homo sapiens, UniProt P11362, V561M); binding; 1 µM).
